Tests used:
Format in all cases: functional
[1] = Growth inhibition of human UO31 cells after 48 hrs by sulforhodamine B assay; details: UO-31, 48 h
In short: (§1)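 NCI-60 panel screen by SRB assay (Rubinstein method). Percentage growth taken from optical density of SRB colour, read before and 48 hrs after exposure to compound or vehicle control. All analogues first screened at 10^-5 M. Analogues giving 60% growth inhibition at that level in at least eight lines then went to a five-concentration dose-response study.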

NCI-H460 = experiment: Growth inhibition of human NCI-H460 cells after 48 hrs by sulforhodamine B assay; details: NCI-H460, 48 h; in short: as §1
[2] = Growth inhibition of human SW620 cells after 48 hrs by sulforhodamine B assay; details: SW-620, 48 h; in short: as §1
A498 = experiment: Growth inhibition of human A498 cells after 48 hrs by sulforhodamine B assay; details: A498, 48 h
In short: (§2)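 NCI-60 sulforhodamine B screen. Compounds were first tested at a single dose of 10⁻⁵ M; hits, defined as ≥60% growth inhibition in at least eight lines, went on to a five-concentration dose–response. SRB optical density was read before and 48 h after exposure to compound or vehicle. Percentage growth was calculated from OD.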

[3] = Growth inhibition of human RPMI8226 cells after 48 hrs by sulforhodamine B assay; details: RPMI-8226, 48 h; in short: as §1
[4] = Growth inhibition of human SF268 cells after 48 hrs by sulforhodamine B assay; details: SF-268, 48 h; in short: as §1
MDA-MB-468 = experiment: Growth inhibition of human MDA-MB-468 cells after 48 hrs by sulforhodamine B assay; details: MDA-MB-468, 48 h; in short: as §1
[5] = Growth inhibition of human COLO205 cells after 48 hrs by sulforhodamine B assay; details: COLO 205, 48 h; in short: as §1
MCF7 = experiment: Growth inhibition of human MCF7 cells after 48 hrs by sulforhodamine B assay; details: MCF7, 48 h; in short: as §1
[6] = Growth inhibition of human PC3 cells after 48 hrs by sulforhodamine B assay; details: PC-3, 48 h; in short: as §1
[7] = Growth inhibition of human HCC2998 cells after 48 hrs by sulforhodamine B assay; details: HCC 2998, 48 h; in short: as §1
NCI-H23 = experiment: Growth inhibition of human NCI-H23 cells after 48 hrs by sulforhodamine B assay; details: NCI-H23, 48 h; in short: as §1
[8] = Growth inhibition of human SNB75 cells after 48 hrs by sulforhodamine B assay; details: SNB-75, 48 h; in short: as §1
A549 = experiment: Growth inhibition of human A549/ATCC cells after 48 hrs by sulforhodamine B assay; details: A549, 48 h; in short: as §1
SR = experiment: Growth inhibition of human SR cells after 48 hrs by sulforhodamine B assay; in short: as §1
SK-MEL-2 = experiment: Growth inhibition of human SK-MEL-2 cells after 48 hrs by sulforhodamine B assay; details: SK-MEL-2, 48 h; in short: as §1
HT-29 = experiment: Growth inhibition of human HT-29 cells after 48 hrs by sulforhodamine B assay; details: HT-29, 48 h; in short: as §1
U-251 = experiment: Growth inhibition of human U251 cells after 48 hrs by sulforhodamine B assay; details: U-251, 48 h; in short: as §1
[9] = Growth inhibition of human OVCAR3 cells after 48 hrs by sulforhodamine B assay; details: OVCAR-3, 48 h; in short: as §2
[10] = Growth inhibition of human SKOV3 cells after 48 hrs by sulforhodamine B assay; details: SK-OV-3, 48 h; in short: as §1
MDA-MB-435 = experiment: Growth inhibition of human MDA-MB-435 cells after 48 hrs by sulforhodamine B assay; details: MDA-MB-435, 48 h; in short: as §2
[11] = Growth inhibition of human DU145 cells after 48 hrs by sulforhodamine B assay; details: DU-145, 48 h; in short: as §1
[12] = Growth inhibition of human IGROV1 cells after 48 hrs by sulforhodamine B assay; details: IGROV-1, 48 h; in short: as §1
CCRF-CEM = experiment: Growth inhibition of human CCRF-CEM cells after 48 hrs by sulforhodamine B assay; in short: as §1
786-0 = experiment: Growth inhibition of human 786-0 cells after 48 hrs by sulforhodamine B assay; details: 786-0, 48 h; in short: as §1
[13] = Growth inhibition of human MOLT4 cells after 48 hrs by sulforhodamine B assay; details: MOLT-4, 48 h; in short: as §1
[14] = Growth inhibition of human LOXIMVI cells after 48 hrs by sulforhodamine B assay; details: LOX IMVI; in short: as §1
K562 = experiment: Growth inhibition of human K562 cells after 48 hrs by sulforhodamine B assay; details: K562, 48 h; in short: as §1
[15] = Growth inhibition of human HCT15 cells after 48 hrs by sulforhodamine B assay; details: HCT-15, 48 h; in short: as §1
ACHN = experiment: Growth inhibition of human ACHN cells after 48 hrs by sulforhodamine B assay; in short: as §1
[16] = Growth inhibition of human SF295 cells after 48 hrs by sulforhodamine B assay; details: SF-295, 48 h; in short: as §1
MDA-MB-231 = experiment: Growth inhibition of human MDA-MB-231 cells after 48 hrs by sulforhodamine B assay; details: MDA-MB-231, 48 h; in short: as §1
KM12 = experiment: Growth inhibition of human KM12 cells after 48 hrs by sulforhodamine B assay; details: KM12, 48 h; in short: as §1
[17] = Growth inhibition of human HOP62 cells after 48 hrs by sulforhodamine B assay; details: HOP-62, 48 h; in short: as §1
CAKI-1 = experiment: Growth inhibition of human CAKI-1 cells after 48 hrs by sulforhodamine B assay; details: CAKI-1, 48 h; in short: as §1
[18] = Growth inhibition of human HL-60(TB) cells after 48 hrs by sulforhodamine B assay; details: HL-60, 48 h; in short: as §1
[19] = Growth inhibition of human NCI-ADR-RES cells after 48 hrs by sulforhodamine B assay; in short: as §1
[20] = read-out: LD50 (the source's name)

COc1ccc(-c2n[nH]nc2-c2cc(OC)cc(OC)c2)cc1
GI50 [1]: 20 nM | LC50 (concentration killing 50% of cells) ([1]; read-out: LD50): > 100000 nM | GI50 (NCI-H460): 34 nM | CC50 (NCI-H460; [20]): > 100000 nM | GI50 [2]: 30 nM | LD50 (concentration killing 50% of cells) [2]: > 100 µM | GI50 (A498): < 10 nM | LC50 (50% net cell kill) (A498; read-out: LD50): > 100000 nM | GI50 [3]: 37 nM | CC50 [3, 20]: > 100000 nM | GI50 [4]: 177 nM | CC50 [4, 20]: > 100000 nM | GI50 (MDA-MB-468): 23 nM | CC50 (MDA-MB-468; [20]): > 100000 nM | GI50 [5]: 149 nM | CC50 [5, 20]: > 100000 nM | GI50 (MCF7): 25 nM | CC50 (MCF7; [20]): > 100000 nM | GI50 [6]: 42 nM | CC50 [6, 20]: > 100000 nM | GI50 [7]: 46 nM | CC50 [7, 20]: > 100000 nM | GI50 (NCI-H23): 38 nM | LC50 (concentration giving 50% cell kill) (NCI-H23; read-out: LD50): > 100000 nM | GI50 [8]: 14 nM | CC50 [8, 20]: > 100000 nM | GI50 (A549): 37 nM | CC50 (A549; [20]): > 100000 nM | GI50 (SR): < 10 nM | LC50 (concentration giving 50% net cell kill) (SR; read-out: LD50): > 100000 nM | GI50 (SK-MEL-2): 56 nM | CC50 (SK-MEL-2; [20]): > 100000 nM | GI50 (HT-29): 48 nM | LC50 (concentration killing 50% of cells) (HT-29; read-out: LD50): > 100000 nM | GI50 (U-251): 38 nM | CC50 (U-251; [20]): > 100000 nM | GI50 [9]: 24 nM | LC50 (concentration giving 50% net cell kill) ([9]; read-out: LD50): > 100000 nM | GI50 [10]: 46 nM | LC50 (concentration killing 50% of cells) ([10]; read-out: LD50): > 100000 nM | GI50 (MDA-MB-435): < 10 nM | TGI (MDA-MB-435): 10 nM | LC50 (concentration killing 50% of cells) (MDA-MB-435; read-out: LD50): > 100000 nM | GI50 [11]: 45 nM | CC50 [11, 20]: > 100000 nM | GI50 [12]: 51 nM | CC50 [12, 20]: > 100000 nM | GI50 (CCRF-CEM): 32 nM | LC50 (concentration killing 50% of cells) (CCRF-CEM; read-out: LD50): > 100000 nM | GI50 (786-0): 15 nM | LC50 (concentration killing 50% of cells) (786-0; read-out: LD50): > 100000 nM | GI50 [13]: 48 nM | CC50 [13, 20]: > 100000 nM | GI50 [14]: 76 nM | CC50 [14, 20]: > 100000 nM | GI50 (K562): < 10 nM | CC50 (K562; [20]): > 100000 nM | GI50 [15]: < 10 nM | CC50 [15, 20]: > 100000 nM | GI50 (ACHN): 145 nM | CC50 (ACHN; [20]): > 100000 nM | GI50 [16]: 11 nM | CC50 [16, 20]: > 100000 nM | GI50 (MDA-MB-231): 46 nM | CC50 (MDA-MB-231; [20]): > 100000 nM | GI50 (KM12): 30 nM | LC50 (concentration killing 50% of cells) (KM12; read-out: LD50): > 100000 nM | GI50 [17]: 25 nM | LC50 (concentration killing 50% of cells) ([17]; read-out: LD50): > 100000 nM | GI50 (CAKI-1): 50 nM | CC50 (CAKI-1; [20]): > 100000 nM | GI50 [18]: 23 nM | CC50 [18, 20]: > 100000 nM | GI50 [19]: < 10 nM | CC50 [19, 20]: > 100000 nM

— ChEMBL document CHEMBL3739417, “Synthesis and biological evaluation of novel 4,5-disubstituted 2H-1,2,3-triazoles as cis-constrained analogues of combretastatin A-4” (2015)
